ChEMBL document CHEMBL5108071, “Potent and Specific Activators for Mitochondrial Sirtuins Sirt3 and Sirt5” (J Med Chem, 2022)
Values belong to the compound of their own block, whether it stands above or below them. Calls of active or inactive are those of the source. No cut-off for these calls is given here.

What was measured:
[1] = target: T1, NAD-dependent protein deacetylase sirtuin-3, mitochondrial (Homo sapiens) (UniProt Q9NTG7); assay: Inhibition of N-terminal his-tagged human SIRT3 (114 to 380 residues) expressed in Escherichia coli at 100 uM using ACS2-acK642 as substrate in presence of NAD+ relative to control
T1 sequence (whole entry): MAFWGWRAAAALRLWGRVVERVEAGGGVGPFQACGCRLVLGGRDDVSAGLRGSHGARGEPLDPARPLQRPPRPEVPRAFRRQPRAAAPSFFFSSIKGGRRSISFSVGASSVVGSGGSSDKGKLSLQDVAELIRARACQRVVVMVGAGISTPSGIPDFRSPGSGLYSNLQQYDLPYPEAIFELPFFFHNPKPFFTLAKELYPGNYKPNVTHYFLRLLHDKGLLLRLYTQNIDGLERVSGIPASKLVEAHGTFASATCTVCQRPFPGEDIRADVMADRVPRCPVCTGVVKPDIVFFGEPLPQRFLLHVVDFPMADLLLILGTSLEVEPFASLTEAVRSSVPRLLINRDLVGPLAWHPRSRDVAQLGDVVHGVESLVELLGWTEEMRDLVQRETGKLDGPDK
How it was run: (§1)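 Coupled enzymatic deacylation assay (nicotinamidase/GDH-coupled, continuous): 1.5 μM recombinant Sirtuin (expressed in E. coli, Ni-NTA purified, tag removed, size-exclusion purified) with 50 μM substrate peptide and 100 μM NAD+, without or with 10 μM or 100 μM 1,4-DHP, 5% final DMSO. Activity expressed relative to no-compound control.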

[2] = target: T2, NAD-dependent protein deacetylase sirtuin-2 (Homo sapiens) (UniProt Q8IXJ6); assay: Inhibition of N-terminal SUMO-tagged human SIRT2 (43 to 356 residues) expressed in Escherichia coli at 100 uM using acetylated alpha tubulin-K25 as substrate in presence of NAD+ relative to control; how it was run: as §1
T2 sequence (whole entry): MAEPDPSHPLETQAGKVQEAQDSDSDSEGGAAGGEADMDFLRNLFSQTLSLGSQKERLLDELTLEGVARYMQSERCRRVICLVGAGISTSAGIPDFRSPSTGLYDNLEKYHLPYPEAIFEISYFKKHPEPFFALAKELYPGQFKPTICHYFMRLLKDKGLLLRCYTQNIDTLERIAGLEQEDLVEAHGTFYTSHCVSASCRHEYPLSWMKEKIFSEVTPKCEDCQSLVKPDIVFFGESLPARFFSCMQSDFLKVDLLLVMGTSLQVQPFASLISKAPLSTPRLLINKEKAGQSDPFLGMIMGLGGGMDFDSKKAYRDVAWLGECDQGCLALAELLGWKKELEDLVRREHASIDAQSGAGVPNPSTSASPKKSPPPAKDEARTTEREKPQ

[3] = target: NAD-dependent protein deacylase sirtuin-5, mitochondrial (Homo sapiens) (UniProt Q9NXA8); assay: Activation of SIRT5 in human CAPAN-1 cells assessed as decrease in GOT1 acetylation at 20 uM incubated for 24 hrs by Western blot analysis; details: filed as activator
Target sequence in this assay (Q9NXA8 whole entry, looked up, the tested form may be a part): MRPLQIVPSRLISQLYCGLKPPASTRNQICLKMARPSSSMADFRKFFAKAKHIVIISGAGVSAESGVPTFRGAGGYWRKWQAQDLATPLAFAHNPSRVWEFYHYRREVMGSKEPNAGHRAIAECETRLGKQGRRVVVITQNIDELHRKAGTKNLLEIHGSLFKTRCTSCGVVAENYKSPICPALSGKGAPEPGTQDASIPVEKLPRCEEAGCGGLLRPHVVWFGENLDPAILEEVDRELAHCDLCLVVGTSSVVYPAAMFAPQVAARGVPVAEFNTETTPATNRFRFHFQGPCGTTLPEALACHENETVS

[4] = target: NAD-dependent protein deacylase sirtuin-5, mitochondrial (Homo sapiens) (UniProt Q9NXA8); assay: Activation of SIRT5 in human S2-013 cells assessed as decrease in GOT1 acetylation at 20 uM incubated for 24 hrs by Western blot analysis; details: filed as activator
Target sequence in this assay (Q9NXA8 whole entry, looked up, the tested form may be a part): as above

[5] = target: NAD-dependent protein deacylase sirtuin-5, mitochondrial (Homo sapiens) (UniProt Q9NXA8); assay: Activation of N-terminal his-tagged human SIRT5 (34 to 302 residues) expressed in Escherichia coli assessed as fold activation at 10 to 100 uM using CPS1-succ537 as substrate in presence of NAD+; details: filed as activator, dose 10-100 µM; how it was run: as §1
Target sequence in this assay (Q9NXA8 37-310 limits assumed): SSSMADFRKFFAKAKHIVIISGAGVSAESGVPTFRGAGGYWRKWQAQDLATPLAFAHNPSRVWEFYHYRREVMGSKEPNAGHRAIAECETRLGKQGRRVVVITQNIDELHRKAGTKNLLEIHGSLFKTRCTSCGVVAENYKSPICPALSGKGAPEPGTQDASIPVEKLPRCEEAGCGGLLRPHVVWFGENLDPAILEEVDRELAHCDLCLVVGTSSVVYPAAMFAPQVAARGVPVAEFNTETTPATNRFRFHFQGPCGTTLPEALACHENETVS

[6] = target: NAD-dependent protein deacylase sirtuin-5, mitochondrial (Homo sapiens) (UniProt Q9NXA8); assay: Activation of N-terminal his-tagged human SIRT5 (34 to 302 residues) expressed in Escherichia coli assessed as desuccinylation of substrate at 100 uM using CPS1-succ537 as substrate in presence of NAD+ by Mass spectrometry analysis; details: filed as activator
How it was run: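 MS-based desuccinylation assay: same components as coupled assay (1.5 μM Sirt5, 50 μM CPS1-succK537 peptide, 100 μM NAD+, 5% DMSO) but in 50 mM Na-phosphate pH 7.8 with 0.05 μg/μL PNCA to remove nicotinamide; compound at 100 μM; product and substrate peptides quantified by mass spectrometry.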
Target sequence in this assay (Q9NXA8 37-310 limits assumed): as above

[7] = target: NAD-dependent protein deacylase sirtuin-5, mitochondrial (Homo sapiens) (UniProt Q9NXA8); assay: Activation of human recombinant SIRT5 assessed as decrease in PDHA1-succinylation at 100 uM by Western blot analysis; details: filed as activator
Target sequence in this assay (Q9NXA8 whole entry, looked up, the tested form may be a part): as the sequence (Q9NXA8 whole entry, looked up, the tested form may be a part) above

[8] = target: NAD-dependent protein deacylase sirtuin-5, mitochondrial (Homo sapiens) (UniProt Q9NXA8); assay: Activation of SIRT5 in human MDA-MB-231 cells assessed as decrease in GLS activity at 50 uM using TMP substrate incubated for 4 to 24 hrs; details: filed as activator, time 4-24 hrs
Target sequence in this assay (Q9NXA8 whole entry, looked up, the tested form may be a part): as above

[9] = target: T2, NAD-dependent protein deacetylase sirtuin-2 (Homo sapiens); assay: Activation of N-terminal SUMO-tagged human SIRT2 (43 to 356 residues) expressed in Escherichia coli assessed as deacetylation of substrate by measuring fold activation at 100 uM using acetylated alpha tubulin-K2 as substrate in presence of NAD+; details: filed as activator; how it was run: as §1
[10] = target: T3, NAD-dependent protein deacetylase sirtuin-1 (Homo sapiens) (UniProt Q96EB6); assay: Activation of N-terminal his-tagged human SIRT1 expressed in Escherichia coli assessed as fold activation at 100 uM using p53-acK381 as substrate in presence of NAD+; details: filed as activator; how it was run: as §1
T3 sequence (whole entry): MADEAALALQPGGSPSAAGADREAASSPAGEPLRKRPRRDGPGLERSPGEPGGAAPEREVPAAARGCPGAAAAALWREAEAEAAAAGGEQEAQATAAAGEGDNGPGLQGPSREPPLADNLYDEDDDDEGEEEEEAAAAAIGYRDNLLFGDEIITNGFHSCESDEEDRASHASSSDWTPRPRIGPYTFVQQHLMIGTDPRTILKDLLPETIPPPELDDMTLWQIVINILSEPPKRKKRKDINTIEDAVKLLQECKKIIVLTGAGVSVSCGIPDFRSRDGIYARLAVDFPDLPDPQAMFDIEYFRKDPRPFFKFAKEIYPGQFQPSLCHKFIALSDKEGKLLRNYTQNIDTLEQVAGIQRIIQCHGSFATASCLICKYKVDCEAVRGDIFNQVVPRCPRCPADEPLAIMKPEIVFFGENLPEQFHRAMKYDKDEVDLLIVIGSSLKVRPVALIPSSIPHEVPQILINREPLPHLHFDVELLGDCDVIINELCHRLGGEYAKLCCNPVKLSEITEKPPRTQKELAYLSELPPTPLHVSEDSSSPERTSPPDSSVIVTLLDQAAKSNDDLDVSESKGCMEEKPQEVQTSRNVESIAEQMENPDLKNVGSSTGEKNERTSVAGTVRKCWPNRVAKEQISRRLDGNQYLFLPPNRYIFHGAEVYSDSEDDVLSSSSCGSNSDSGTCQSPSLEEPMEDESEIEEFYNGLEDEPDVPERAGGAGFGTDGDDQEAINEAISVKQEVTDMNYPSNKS

[11] = target: T1, NAD-dependent protein deacetylase sirtuin-3, mitochondrial (Homo sapiens); assay: Activation of N-terminal his-tagged human SIRT3 (114 to 380 residues) expressed in Escherichia coli assessed as fold activation at 100 uM using ACS2-acK642 as substrate in presence of NAD+; details: filed as activator
How it was run: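 Coupled continuous enzymatic assay (nicotinamidase/GDH-linked): 1.5 µM purified Sirt3 with 50 µM ACS2-acK642 peptide and 100 µM NAD+, compound at 10 µM, 100 µM or titrated, 5% DMSO final; fold deacetylation versus no-compound control.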

[12] = target: T3, NAD-dependent protein deacetylase sirtuin-1 (Homo sapiens); assay: Activation of N-terminal his-tagged human SIRT1 expressed in Escherichia coli assessed as fold activation at 10 to 100 uM using p53-acK381 as substrate in presence of NAD+; details: filed as activator, dose 10-100 µM; how it was run: as §1

inhibition [1]: 60% | inhibition [2]: 75%
SMILES: CCOC(=O)C1=CN(Cc2ccccc2)C=C(C(=O)OCC)C1c1cncs1

Activity [3]: Active | Activity [4]: Active | fold change (FC) [5]: 3 | Activity [6]: Active | Activity [7]: Active | Activity [8]: Active
SMILES: CCOC(=O)C1=CN(C(=O)c2ccccc2)C=C(C(=O)OCC)C1c1ccsc1

fold change (FC) [9]: 2.5 | fold change (FC) [5]: 3 | fold change (FC) [10]: 4
SMILES: CCOC(=O)C1=CN(C(=O)c2cc(OC)c(OC)c(OC)c2)C=C(C(=O)OCC)C1c1cccc(N)c1

fold change (FC) [11]: 2 | fold change (FC) [12]: 1.5
SMILES: CCOC(=O)C1=CN(Cc2ccccc2)C=C(C(=O)OCC)C1c1ccccc1
